Test results published in ChEMBL document CHEMBL2010797, “Exploring aigialomycin d and its analogues as protein kinase inhibitors for cancer targets” (ACS Med Chem Lett, 2011).

Assays:
[1] = Inhibition of MEK
[2] = target: Cyclin-dependent kinase 2/cyclin A (Homo sapiens) (UniProt P24941+P20248+P78396); test: Inhibition of CDK2/cyclin A using 5-FAM-GGGPATPKKAKKL-COOH as substrate at 10 uM after 1 hr by IMAP assay; assay type: protein-complex assay
Outline: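 IMAP fluorescence-polarization enzyme assay on CDK2/cyclin A, testing competition at the ATP site. Compounds tested at 10 μM, with purvalanol A at 1 μM as reference. Percent inhibition is the average ± SD of three independent experiments, or the mean of two for some compounds.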

[3] = target: MAP kinase-interacting serine/threonine-protein kinase 2 (Homo sapiens, UniProt Q9HBH9); test: Inhibition of MNK2 using 5-FAM-TATKSGSTTKNRFVV-NH2 as substrate preincubated for 1 hr prior substrate addition measured after 2 hrs by IMAP assay
MAP kinase-interacting serine/threonine-protein kinase 2, sequence (Q9HBH9 whole entry): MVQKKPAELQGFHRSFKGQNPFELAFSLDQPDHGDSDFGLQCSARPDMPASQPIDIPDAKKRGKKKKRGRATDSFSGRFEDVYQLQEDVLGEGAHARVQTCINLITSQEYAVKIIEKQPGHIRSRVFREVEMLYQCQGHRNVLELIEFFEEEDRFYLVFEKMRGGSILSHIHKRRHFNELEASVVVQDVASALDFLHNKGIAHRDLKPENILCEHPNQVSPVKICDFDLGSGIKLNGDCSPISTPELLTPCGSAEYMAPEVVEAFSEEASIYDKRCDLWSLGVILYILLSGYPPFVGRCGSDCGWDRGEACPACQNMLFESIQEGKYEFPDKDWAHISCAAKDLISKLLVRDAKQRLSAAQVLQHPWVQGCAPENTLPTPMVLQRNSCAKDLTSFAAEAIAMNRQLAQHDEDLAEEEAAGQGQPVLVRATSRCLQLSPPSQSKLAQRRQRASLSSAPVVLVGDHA

[4] = target: Cyclin-dependent kinase 2/cyclin A (Homo sapiens, UniProt P24941); test: Inhibition of CDK2/cyclin A using 5-FAM-GGGPATPKKAKKL-COOH as substrate after 1 hr by IMAP assay; assay type: protein-complex assay
Outline: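 IMAP fluorescence-polarization assay on CDK2/cyclin A. IC50 taken from dose–response curves, given as average ± SD of three independent experiments, or the mean of two for one compound.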

[5] = Inhibition of MAP

Row | Compound | INH [1] [nM] | inhibition [2] [%] | IC50 [3] [µM] | IC50 [4] [µM] | INH [5] [nM]
1 | COc1cc(O)c2c(c1)CCC[C@H](O)[C@H](O)C(=O)/C=C\C[C@H](C)OC2=O | 4 |  |  |  | 
2 | C[C@H]1C/C=C/[C@@H](O)[C@@H](O)CCC(=NO)Cc2cc(O)cc(O)c2C(=O)O1 (mixture of isomers) |  | 19 | > 10 |  | 
3 | COc1cc(O)c2c(c1)/C=C/CC[C@H](O)[C@H](O)/C=C/C[C@H](C)OC2=O |  | 49 | > 10 | 19 | 
4 | COc1cc(O)c2c(c1)[C@H]1O[C@@H]1C[C@H](O)[C@H](O)C(=O)/C=C\C[C@H](C)OC2=O |  |  |  |  | 17
5 | CC(C)[C@H](CO)Nc1nc(Nc2cccc(Cl)c2)c2ncn(C(C)C)c2n1 |  | 94 |  |  | 
6 | C[C@H]1C/C=C/CCCC/C=C/c2cc(O)cc(O)c2C(=O)O1 |  | 17 | 1.61 |  | 
7 | COc1cc(O)cc2c1C(=O)O[C@@H](C)CCC[C@@H](O)[C@@H](O)CC/C=C/2 |  | 10 | > 10 |  | 
8 | C[C@H]1CCC[C@@H](O)[C@@H](O)CCCCc2cc(O)cc(O)c2C(=O)O1 |  | 16 | > 10 |  | 
9 | C[C@H]1CCC[C@@H](O)[C@@H](O)CCC(=O)Cc2cc(O)cc(O)c2C(=O)O1 |  | 17 | > 10 |  | 
